# Bioassay records from PubChem.
# rCAG binder – r(CAG) repeat RNA binding; TO-PRO-1 dye displacement fluorescence; inhibition, % at 3 µM; actives 1.3% (n = 370,000);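 active = inhibition above the plate cutoff, the mean of all test compounds on that plate plus 3 SD, cut at about 35% in these data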;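 also: 0% = DMSO alone and 100% = 100 µM mitoxantrone as full dye displacement; higher means more dye released from RNA so lower well fluorescence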
# HTRA1 inhibitor – blocks human HTRA1 serine peptidase; recombinant HTRA1, FP-rhodamine activity-based probe, fluorescence polarization; Q92743; actives 0.5% (n = 340,000); inhibition, % at 5.96 µM; AID 504803; in the data active = inhibition above about 36%;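 also: 0% = enzyme with DMSO and 100% = wells lacking enzyme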
# PRMT1 FP inh – blocks human protein arginine methyltransferase 1. Q99873. recombinant PRMT1, activity-based probe fluorescence polarization. inhibition, % at 2.79 µM. actives 1.3% (n = 370,000). AID 652257;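 active = inhibition above about 21% made by adding two undisclosed values, limit read from the data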
# Target sequence (Q99873 whole entry, looked up): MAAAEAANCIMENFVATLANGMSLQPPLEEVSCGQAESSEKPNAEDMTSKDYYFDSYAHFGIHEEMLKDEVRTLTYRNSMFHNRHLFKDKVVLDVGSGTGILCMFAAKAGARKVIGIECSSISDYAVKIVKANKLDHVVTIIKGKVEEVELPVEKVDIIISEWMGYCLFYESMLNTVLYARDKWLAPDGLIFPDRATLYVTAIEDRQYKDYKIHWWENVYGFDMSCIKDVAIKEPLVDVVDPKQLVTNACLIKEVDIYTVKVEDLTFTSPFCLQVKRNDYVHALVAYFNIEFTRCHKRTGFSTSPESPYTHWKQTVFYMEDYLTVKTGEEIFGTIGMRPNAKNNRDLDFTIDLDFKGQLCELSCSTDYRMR
# mABHD4 FP – ABHD4 (mouse) inhibition, primary FP screen. inhibition, % at 8.92 µM. purified mABHD4, FP-Rh probe fluorescence polarization. actives 0.54% (n = 370,000). Q8VD66. AID 720543;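 active = inhibition exceeding the mean over every tested compound plus 3 SD, cut at about 30% in these data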;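 also: 0% = plate median of compound wells and 100% = S159A mutant with DMSO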
#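 Material: mouse ABHD4 enzyme, wild type; Benchmarks: S159A mutant high control, sample median low control; Buffer or medium: HEPES pH 7.0, NaCl, Pluronic buffer; Signal: fluorescence polarization; Read-out: percent inhibition of probe binding, normalized to plate controls; Timing: pre-incubation 45 min, probe exposure 60 min, at 25 °C; Dosing: 8.92 µM, single dose.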
# SIAE inh – human SIAE inhibition, primary screen | Q9HAT2 | actives 0.69% (n = 370,000) | inhibition, % at 9.66 µM | SIAE FP-Rh probe binding, fluorescence polarization | AID 1053197;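 active = inhibition above a cutoff: mean of compounds within the control limits plus 3 SD of those, cut at about 17% in these data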;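 also: 0% = plate median of compound wells and 100% = probe without SIAE protein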
# TCR CD3 inh – inhibitors of human TCR-CD3 interaction; actives 0.37% (n = 360,000); inhibition, % at 9.4 µM; TAMRA-labeled TCR probe fluorescence, biochemical; in the data active = inhibition above about 19%;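 also: recombinant mutant TCR 2C K166C tagged with TAMRA read by polarization; 0% = receptor in buffer alone and 100% = receptor with positive control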
# PRMT1 confirm – confirmation of human PRMT1 inhibitors; shares compounds with PRMT1 FP inh; recombinant His-PRMT1, activity-based probe fluorescence polarization; inhibition, % at 2.79 µM; actives 42% (n = 3,300); AID 687036;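 active = mean inhibition across replicates above the hit cutoff derived for the earlier primary screen, cut at about 22% in these data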
# * marks the source's active call; other numbers are inactive results; · = no result given. The list is not random: actives were taken first. Their share in the collection is about 3.5%.
SMILES,rCAG binder,HTRA1 inhibitor,PRMT1 FP inh,mABHD4 FP,SIAE inh,TCR CD3 inh,PRMT1 confirm
CCN(c1ccccc1)S(=O)(=O)c1ccc(C(=O)Nc2nnc(C3CC3)o2)cc1,23.8,0.7,6.1,-5.6,-7.1,-7.1,·
COc1ccc(NS(=O)(=O)c2ccc(N3CCCC3)c(NC(=S)Nc3ccc(SC(F)F)cc3)c2)cc1,16.2,-7.7,29.1*,0.9,-6.7,-4.0,3.3
COc1ccc(/C=N/NC(=O)c2ccc(Br)o2)cc1Cn1cc([N+](=O)[O-])cn1,1.5,0.1,5.2,3.5,-2.3,4.5,·
COc1ccc(NC(=O)Nc2ccc(OCc3ccccc3)cc2)cn1,-7.9,-3.2,25.7*,7.8,5.1,3.1,11.5
COCCNC(=O)C1Nc2ccc(OC(F)(F)F)cc2C2C=CCC12 (stereo not drawn),29.4,33.0,26.3*,29.3,13.1,2.9,7.0
Cn1cccc1CC(=O)NN=Cc1cccc(F)c1,7.8,·,3.1,7.5,1.5,·,·
CCOC(=O)[C@@]12CN(C(=O)OC(C)(C)C)CC=C1N(Cc1ccc(OC)cc1)C(=O)[C@H]2CC(=O)NCc1cccs1,0.4,·,1.6,6.2,-1.7,·,·
CCN(CC)C(=O)CC[C@H]1CC[C@]2(CCCN(Cc3cccnc3)C2)O1,2.0,·,0.3,-0.9,14.8,·,·
O=C(NCc1cccnc1)c1ccc2c(c1)N(Cc1ccccc1)CCS2,4.6,3.8,28.8*,2.6,2.4,1.2,7.3
CCCOc1ccc(N2C(=O)CC(N3CCC(c4nncn4CC)CC3)C2=O)cc1 (stereo not drawn),-1.3,8.5,38.8*,3.9,1.3,3.0,-0.2
Cc1cnc(NC(=O)CCCc2nc3ccccc3s2)s1,-3.2,-8.9,49.2*,-7.4,-0.4,-4.5,20.6
Cc1ccc(NC(=O)c2cc(N3C(=O)C=CC3=O)ccc2N2CCOCC2)cc1Cl,14.2,-12.1,89.5*,4.0,-18.2,2.0,103.4*
C#CCNC(=O)C[C@H]1C[C@@]2(C(=O)OC)C(=C[C@H](COCc3ccccc3)O[C@@H]2C)N(Cc2cccc3ccccc23)C1=O,8.0,·,-0.6,-4.8,2.5,·,·
O=C(Nc1ccc(F)cc1)OCc1cn(Cc2ccccc2F)nn1,1.2,·,-2.8,1.1,-3.2,·,·
CCN=C(NCC)SC1CC(=O)N(CCc2ccccc2)C1=O (stereo not drawn),-5.1,·,35.0*,-4.0,-12.6,5.7,-0.8
O=c1c2ccccc2sn1-c1ccc(S(=O)(=O)N2CCCC2)cc1,8.8,-5.9,95.2*,-24.1,-14.6,4.6,97.0*
COc1ccc(Cn2cc(COC(=O)NCC(C)C)nn2)cc1,2.8,·,-0.7,3.8,-0.7,·,·
COC(=O)C1CN(Cc2cn(CCOC(C)=O)nn2)CCS(=O)(=O)N1Cc1ccc(Cl)cc1 (stereo not drawn),2.6,·,4.5,1.0,-8.2,·,·
O=S(=O)(Nc1nc2ccccc2nc1NCC1CCCO1)c1ccccc1 (stereo not drawn),17.6,3.9,-4.2,1.2,-6.2,1.9,·
O=S1(=O)c2ccc(N3CCCC3)cc2Oc2ccccc2CN1Cc1cn(Cc2cccc(F)c2)nn1,13.2,·,1.3,7.8,5.0,·,·
CC(NC(=O)CCC(=O)Nc1ccccc1O)c1ccccc1 (stereo not drawn),-0.5,·,3.8,-7.6,-0.1,-1.4,·
COc1ccc(-c2cccc(C(=O)N3CCOCC3)c2)cc1,-1.1,4.7,1.9,2.2,-0.9,-6.5,·
O=C(Nc1cc(Br)ccc1O)c1cc(-c2ccccc2)on1,3.9,1.0,-0.2,-2.0,-17.7,8.8,·
CCC(/C=C1\Oc2ccc(OC)cc2N1C)=C\c1sc2ccccc2[n+]1CCCS(=O)(=O)[O-],25.6,-59.8,49.4*,-82.5,-58.7,-32.6,10.3
CCOc1cc(C2C(C#N)=C(N)OC(C)=C2C(C)=O)cc(Br)c1O (stereo not drawn),-9.5,6.3,26.0*,14.1,15.2,-4.4,28.3*
CCN=C(NCC)SC1CC(=O)N(c2ccc(OC)cc2)C1=O (stereo not drawn),-4.8,6.6,2.4,5.1,-2.8,-1.7,·
